{
  "source": "paper PMC9407455",
  "about": "(Proceedings of the National Academy of Sciences of the …, 2022)",
  "test_system": "HeLa cell–derived xenografts",
  "experiment": "Xenograft tumor assay",
  "format": "in vivo, mice",
  "details": "iJMJD6 25 mg/kg or JQ1 50 mg/kg alone or in combination, i.p. every other day",
  "procedure,_shortened": "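Female BALB/c nude mice inoculated with HeLa cells, randomized, and injected i.p. every other day with DMSO or test compound at indicated doses. Tumour growth curves and endpoint tumour weights recorded (mean ±SEM); tumour lysates immunoblotted.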",
  "data": [
    {"smiles": "Cc1sc2c(c1C)C(c1ccc(Cl)cc1)=N[C@@H](CC(=O)OC(C)(C)C)c1nnc(C)n1-2", "note": "[JQ1]", "values": [
      {"measurement": "tumor suppressive effect", "result": "readily seen"}
    ]}
  ]
}
